Tests used:
[1] = tested on: Plasma; experiment: Drug level in human plasma assessed as radioactivity treated with [14C]SB-649868 at 30 mg, po single dose after 12 hrs by HPLC-MSn analysis; assay type: ADME, organism-based; set-up: dosed compound name [14C]SB-649868; conditions: in vivo
Method in brief: (§1)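 Plasma taken 3, 12, 24 and 48 h after one oral 30 mg [14C] dose, extracted, and run on radio-HPLC: C8 column, 45 mM ammonium acetate pH 3.8 and acetonitrile gradient, 1 ml/min. Fractions collected into scintillant plates and counted 5 min. Extraction recovery measured; data corrected when recovery was <85%. Values are % of plasma radioactivity, BQL 1%; n=7 at 3 and 12 h.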

[2] = Drug level in human urine treated with [14C]SB-649868 at 30 mg, po single dose after 0 to 72 hrs by HPLC-MSn analysis; conditions: in vivo, 0-72 h
[3] = tested on: Plasma; experiment: Drug level in human plasma assessed as radioactivity treated with [14C]SB-649868 at 30 mg, po single dose after 48 hrs by HPLC-MSn analysis; assay type: ADME, organism-based; set-up: dosed compound name [14C]SB-649868; conditions: in vivo; method in brief: as §1
[4] = tested on: Plasma; experiment: Drug level in human plasma assessed as radioactivity treated with [14C]SB-649868 at 30 mg, po single dose after 3 hrs by HPLC-MSn analysis; assay type: ADME, organism-based; set-up: dosed compound name [14C]SB-649868; conditions: in vivo; method in brief: as §1
[5] = tested on: Plasma; experiment: Drug level in human plasma assessed as radioactivity treated with [14C]SB-649868 at 30 mg, po single dose after 24 hrs by HPLC-MSn analysis; assay type: ADME, organism-based; set-up: dosed compound name [14C]SB-649868; conditions: in vivo; method in brief: as §1
[6] = Drug level in human feces treated with [14C]SB-649868 at 30 mg, po single dose by HPLC-MSn analysis; conditions: in vivo
[7] = Elimination half life in dog; assay type: ADME, organism-based, Canis lupus familiaris; set-up: dosed compound name [14C]SB-649868; conditions: in vivo, read-out: Compound recovery
[8] = tested on: Homo sapiens; experiment: Apparent half life in human plasma treated with [14C]SB-649868 at 30 mg, po single dose; assay type: ADME, organism-based; set-up: dosed compound name [14C]SB-649868; conditions: in vivo
Method in brief: (§2)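 Eight healthy men given one oral 30 mg [14C] capsule. Plasma sampled 0.25–96 h. Parent measured in 50 µl plasma after acetonitrile precipitation with deuterated internal standard, by HPLC-MS/MS (positive-ion MRM). Calibration 5–5000 ng/ml, 1/x2 weighted. Noncompartmental analysis: t1/2 = ln2/λz, linear-up/log-down trapezoid AUC, CL/F = Dose/AUC0-inf.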

[9] = tested on: Plasma; experiment: Drug recovery in human plasma at 30, po single dose after 48 hrs by HPLC-MSn analysis; assay type: ADME, organism-based; set-up: dosed compound name [14C]SB-649868; method in brief: as §1
[10] = Elimination half life in rat; assay type: ADME, organism-based; set-up: dosed compound name [14C]SB-649868; conditions: in vivo, read-out: Compound recovery
[11] = tested on: Homo sapiens; experiment: Cmax in human plasma treated with [14C]SB-649868 at 30 mg, po single dose; assay type: ADME, organism-based; set-up: dosed compound name [14C]SB-649868; conditions: in vivo; method in brief: as §2
[12] = tested on: Plasma; experiment: Drug recovery in human plasma at 30, po single dose after 3 hrs by HPLC-MSn analysis; assay type: ADME, organism-based; set-up: dosed compound name [14C]SB-649868; method in brief: as §1
[13] = tested on: Homo sapiens; experiment: AUC (0 to t) in human plasma treated with [14C]SB-649868 at 30 mg, po single dose; assay type: ADME, organism-based; set-up: dosed compound name [14C]SB-649868; conditions: in vivo; method in brief: as §2
[14] = tested on: Homo sapiens; experiment: Tmax in human plasma treated with [14C]SB-649868 at 30 mg, po single dose; assay type: ADME, organism-based; set-up: dosed compound name [14C]SB-649868; conditions: in vivo; method in brief: as §2
[15] = tested on: Homo sapiens; experiment: Apparent oral clearance in human plasma treated with [14C]SB-649868 at 30 mg, po single dose; assay type: ADME, organism-based; set-up: dosed compound name [14C]SB-649868; conditions: in vivo; method in brief: as §2
[16] = tested on: Homo sapiens; experiment: AUC (0 to infinity) in human plasma treated with [14C]SB-649868 at 30 mg, po single dose; assay type: ADME, organism-based; set-up: dosed compound name [14C]SB-649868; conditions: in vivo; method in brief: as §2
[17] = Terminal phase half life in human at 10 to 60 mg; assay type: ADME, organism-based; set-up: dosed compound name [14C]SB-649868; conditions: in vivo, read-out: Compound recovery (converted)

Compound recovery [1] | Compound recovery [2] | Compound recovery [3] | Compound recovery [4] | Compound recovery [5] | Compound recovery [6] | half-life [7] | Compound recovery [8] | Compound recovery [9] | half-life [10] | Compound recovery [11] | Compound recovery [12] | Compound recovery [13] | Compound recovery [14] | Compound recovery [15] | Compound recovery [16] | half-life [17] | SMILES
1% | 0.6% | 3% | 1.3% | 1.9% | 1.5% | – | – | – | – | – | – | – | – | – | – | – | Cc1nc(C(=O)N2CCCC[C@H]2CN)c(-c2ccc(F)cc2)s1
16.8% | 0.2% | 15.1% | 6% | 19.3% | 2.6% | – | – | – | – | – | – | – | – | – | – | – | Cc1nc(C(=O)N2CCCC[C@H]2CN2C(=O)c3cccc(O)c3CC2O)c(-c2ccc(F)cc2)s1 (stereo not given in full)
6.7% | 1.5% | < 1 | < 1 | 4.2% | 10.3% | – | – | – | – | – | – | – | – | – | – | – | Cc1nc(C(=O)N2CCCC[C@H]2CNC(=O)c2cccc(O)c2CC(=O)O)c(-c2ccc(F)cc2)s1
33.2% | Below quantification limit | < 1 | 67.7% | 9.8% | Below quantification limit | < 1 h | 4.8 h | 34% | < 1 h | 1.2 µg/mL | 97% | 8200 ng·h/mL | 4 h | 3610 mL/h | 8300 ng·h/mL | 2.2 h | Cc1nc(C(=O)N2CCCC[C@H]2CNC(=O)c2cccc3occc23)c(-c2ccc(F)cc2)s1 [SB-649868]

Reference: ChEMBL document CHEMBL3525942, “Disposition and metabolism of [14C]SB-649868, an orexin 1 and 2 receptor antagonist, in humans” (Drug Metab Dispos, 2011)
